# In ChEMBL document CHEMBL2046311, “Design, synthesis, and molecular hybrids of caudatin and cinnamic acids as novel anti-hepatitis B virus agents” (Eur J Med Chem, 2012):
# What was measured:
# Hepatitis B virus [1] = assay: Antiviral activity against Hepatitis B virus infected in human HepG2(2.2.15) cells assessed as inhibition of viral e antigen secretion by ELISA; format: functional, organism-based
# How it was run: (§1)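 HepG 2.2.15 cells in RPMI-1640 with 10% fetal calf serum at 37 °C, 5% CO2. Compounds dissolved in DMSO, culture DMSO below 2.5 μL/mL. Secreted HBeAg and HBsAg measured by ELISA. IC50 values are means of at least two experiments.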
# Hepatitis B virus [2] = assay: Antiviral activity against Hepatitis B virus infected in human HepG2(2.2.15) cells assessed as inhibition of viral DNA replication by PCR analysis; format: functional, organism-based
# How it was run: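 HepG 2.2.15 cells grown in RPMI-1640 with 10% fetal calf serum, […] and penicillin/streptomycin at 37 °C, 5% CO2. Compounds added in DMSO, kept below 2.5 μL/mL. HBV DNA quantified by SYBR Green real-time PCR with HBV-specific primers spanning 541–591 bp. IC50 values are means of at least two experiments.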
# [3] = Selectivity index, ratio of CC50 for human HepG2(2.2.15) cells to IC50 for Hepatitis B virus infected in human HepG2(2.2.15) cells assessed as inhibition of viral e antigen secretion; format: functional
# How it was run: (§2)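 SI calculated as CC50 (MTT, HepG 2.2.15) divided by IC50 for the named read-out (HBV DNA by real-time PCR, or HBeAg or HBsAg secretion by ELISA), in the same cell line.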
# [4] = Selectivity index, ratio of CC50 for human HepG2(2.2.15) cells to IC50 for Hepatitis B virus infected in human HepG2(2.2.15) cells assessed as inhibition of viral surface antigen secretion; format: functional; how it was run: as §2
# Hepatitis B virus [5] = assay: Antiviral activity against Hepatitis B virus infected in human HepG2(2.2.15) cells assessed as inhibition of viral surface antigen secretion by ELISA; format: functional, organism-based; how it was run: as §1
# [6] = Cytotoxicity against human HepG2(2.2.15) cells by modified-MTT assay; format: cell-based
# How it was run: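 HepG 2.2.15 cells in RPMI-1640 with 10% fetal calf serum at 37 °C, 5% CO2. Compounds in DMSO, final DMSO below 2.5 μL/mL. Viability read by modified MTT method. CC50 is the mean of at least two experiments.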
# [7] = Selectivity index, ratio of CC50 for human HepG2(2.2.15) cells to IC50 for Hepatitis B virus infected in human HepG2(2.2.15) cells assessed as inhibition of viral DNA replication; format: functional; how it was run: as §2
Compound,IC50 (Hepatitis B virus [1]),IC50 (Hepatitis B virus [2]),Ratio CC50/IC50 [3],Ratio CC50/IC50 [4],IC50 (Hepatitis B virus [5]),CC50 [6],Ratio CC50/IC50 [7]
CC(=O)[C@]1(O)CC[C@@]2(O)[C@]1(C)[C@H](OC(=O)/C=C(\C)C(C)C)C[C@@H]1[C@@]3(C)CC[C@H](OC(=O)/C=C/c4ccccc4[N+](=O)[O-])CC3=CC[C@]12O,52.7 µM,21.7 µM,>29.4,>41.9,37 µM,> 1550 µM,>71.4
CC(=O)[C@]1(OC(=O)/C=C/c2ccc(Cl)cc2)CC[C@@]2(O)[C@]1(C)[C@H](OC(=O)/C=C(\C)C(C)C)C[C@@H]1[C@@]3(C)CC[C@H](OC(=O)/C=C/c4ccc(Cl)cc4)CC3=CC[C@]12O,> 290 µM,> 290 µM,–,–,> 290 µM,> 1160 µM,–
C[C@H](Cn1cnc2c(N)ncnc21)OCP(=O)(O)O [TENOFOVIR ANHYDROUS],1160 µM,0.68 µM,>1.5,>1.2,–,> 1740 µM,>2560.2
COc1ccc(/C=C/C(=O)O[C@H]2CC[C@@]3(C)C(=CC[C@]4(O)[C@@H]3C[C@@H](OC(=O)/C=C(\C)C(C)C)[C@@]3(C)[C@]4(O)CC[C@@]3(O)C(C)=O)C2)cc1OC,85.2 µM,11.8 µM,>18.8,>72.7,22.1 µM,> 1600 µM,>135.6
COc1ccc(/C=C/C(=O)O[C@H]2CC[C@@]3(C)C(=CC[C@]4(O)[C@@H]3C[C@@H](OC(=O)/C=C(\C)C(C)C)[C@@]3(C)[C@]4(O)CC[C@@]3(O)C(C)=O)C2)c(OC)c1OC,28 µM,21.1 µM,>55.3,>125,12.4 µM,> 1550 µM,>73.5
CC(=O)[C@]1(O)CC[C@@]2(O)[C@]1(C)[C@H](OC(=O)/C=C(\C)C(C)C)C[C@@H]1[C@@]3(C)CC[C@H](OC(=O)/C=C/c4ccc(Cl)c(Cl)c4)CC3=CC[C@]12O,949 µM,14.1 µM,>1.5,>12.7,112 µM,> 1420 µM,>101.2
CC(=O)[C@]1(O)CC[C@@]2(O)[C@]1(C)[C@H](OC(=O)/C=C(\C)C(C)C)C[C@@H]1[C@@]3(C)CC[C@H](OC(=O)/C=C/c4ccc(Br)cc4)CC3=CC[C@]12O,485 µM,16 µM,>2.7,>35.5,36.4 µM,> 1290 µM,>80.6
COc1ccccc1/C=C/C(=O)O[C@H]1CC[C@@]2(C)C(=CC[C@]3(O)[C@@H]2C[C@@H](OC(=O)/C=C(\C)C(C)C)[C@@]2(C)[C@]3(O)CC[C@@]2(O)C(C)=O)C1,753 µM,7.3 µM,>3.1,>36.9,64 µM,> 2370 µM,>324.1
CC(=O)[C@]1(O)CC[C@@]2(O)[C@]1(C)[C@H](OC(=O)/C=C(\C)C(C)C)C[C@@H]1[C@@]3(C)CC[C@H](O)CC3=CC[C@]12O [CAUDATIN],> 183 µM,–,<1.3,1.7,–,–,6
CCOc1ccccc1/C=C/C(=O)O[C@H]1CC[C@@]2(C)C(=CC[C@]3(O)[C@@H]2C[C@@H](OC(=O)/C=C(\C)C(C)C)[C@@]2(C)[C@]3(O)CC[C@@]2(O)C(C)=O)C1,404 µM,12 µM,>4.3,>42.6,40.6 µM,> 1730 µM,>143.8
COc1cccc(/C=C/C(=O)O[C@H]2CC[C@@]3(C)C(=CC[C@]4(O)[C@@H]3C[C@@H](OC(=O)/C=C(\C)C(C)C)[C@@]3(C)[C@]4(O)CC[C@@]3(O)C(C)=O)C2)c1,24.9 µM,4.46 µM,>43.3,>102,10.5 µM,> 1080 µM,>241.2
CC(=O)[C@]1(O)CC[C@@]2(O)[C@]1(C)[C@H](OC(=O)/C=C(\C)C(C)C)C[C@@H]1[C@@]3(C)CC[C@H](OC(=O)/C=C/c4ccccc4F)CC3=CC[C@]12O,21.6 µM,7.68 µM,24.2,7.3,72 µM,523 µM,68.1
CC(=O)[C@]1(O)CC[C@@]2(O)[C@]1(C)[C@H](OC(=O)/C=C(\C)C(C)C)C[C@@H]1[C@@]3(C)CC[C@H](OC(=O)/C=C/c4c(F)c(F)c(F)c(F)c4F)CC3=CC[C@]12O,353 µM,9.9 µM,–,–,26.3 µM,< 8.22 µM,–
CC(=O)[C@]1(O)CC[C@@]2(O)[C@]1(C)[C@H](OC(=O)/C=C(\C)C(C)C)C[C@@H]1[C@@]3(C)CC[C@H](OC(=O)/C=C/c4cccc(C(F)(F)F)c4)CC3=CC[C@]12O,> 1190 µM,14.9 µM,–,6.4,112 µM,718 µM,48.3
CC(=O)[C@]1(O)CC[C@@]2(O)[C@]1(C)[C@H](OC(=O)/C=C(\C)C(C)C)C[C@@H]1[C@@]3(C)CC[C@H](OC(=O)/C=C/c4ccc(C)cc4)CC3=CC[C@]12O,> 550 µM,12 µM,–,5.1,108 µM,550 µM,46
CC(=O)[C@]1(O)CC[C@@]2(O)[C@]1(C)[C@H](OC(=O)/C=C(\C)C(C)C)C[C@@H]1[C@@]3(C)CC[C@H](OC(=O)/C=C/c4ccc(O)c(O)c4)CC3=CC[C@]12O,> 567 µM,9.1 µM,–,–,16.1 µM,8.49 µM,–
CC(=O)[C@]1(O)CC[C@@]2(O)[C@]1(C)[C@H](OC(=O)/C=C(\C)C(C)C)C[C@@H]1[C@@]3(C)CC[C@H](OC(=O)/C=C/c4cc(C(F)(F)F)cc(C(F)(F)F)c4)CC3=CC[C@]12O,612 µM,> 321 µM,>2.1,>3,433 µM,> 1280 µM,–
CC(=O)[C@]1(O)CC[C@@]2(O)[C@]1(C)[C@H](OC(=O)/C=C(\C)C(C)C)C[C@@H]1[C@@]3(C)CC[C@H](OC(=O)/C=C/c4cccc(OC(F)(F)F)c4)CC3=CC[C@]12O,> 584 µM,5.71 µM,–,2.5,236 µM,584 µM,102.3
COc1cccc(/C=C/C(=O)O[C@H]2CC[C@@]3(C)C(=CC[C@]4(O)[C@@H]3C[C@@H](OC(=O)/C=C(\C)C(C)C)[C@@]3(C)[C@]4(O)CC[C@@]3(OC(=O)/C=C/c3cccc(OC)c3)C(C)=O)C2)c1,> 1370 µM,> 342 µM,–,–,> 1370 µM,> 1370 µM,–
CC(=O)[C@]1(O)CC[C@@]2(O)[C@]1(C)[C@H](OC(=O)/C=C(\C)C(C)C)C[C@@H]1[C@@]3(C)CC[C@H](OC(=O)/C=C/c4ccc(Cl)cc4)CC3=CC[C@]12O,> 701 µM,16.3 µM,–,5.9,119 µM,701 µM,43.1
CC(=O)Oc1ccc(/C=C/C(=O)O[C@H]2CC[C@@]3(C)C(=CC[C@]4(O)[C@@H]3C[C@@H](OC(=O)/C=C(\C)C(C)C)[C@@]3(C)[C@]4(O)CC[C@@]3(O)C(C)=O)C2)cc1,231 µM,3.42 µM,–,–,< 6.96 µM,< 6.96 µM,<2
COc1ccc(/C=C/C(=O)O[C@H]2CC[C@@]3(C)C(=CC[C@]4(O)[C@@H]3C[C@@H](OC(=O)/C=C(\C)C(C)C)[C@@]3(C)[C@]4(O)CC[C@@]3(OC(=O)/C=C/c3ccc(OC)c(OC)c3)C(C)=O)C2)cc1OC,632 µM,> 307 µM,>1.9,>2.3,528 µM,> 1210 µM,–
COc1cc(/C=C/C(=O)O[C@H]2CC[C@@]3(C)C(=CC[C@]4(O)[C@@H]3C[C@@H](OC(=O)/C=C(\C)C(C)C)[C@@]3(C)[C@]4(O)CC[C@@]3(O)C(C)=O)C2)ccc1OC(C)=O,653 µM,4.39 µM,–,–,< 9.97 µM,< 9.97 µM,<2.3
CC(=O)[C@]1(OC(=O)/C=C/c2ccccc2[N+](=O)[O-])CC[C@@]2(O)[C@]1(C)[C@H](OC(=O)/C=C(\C)C(C)C)C[C@@H]1[C@@]3(C)CC[C@H](OC(=O)/C=C/c4ccccc4[N+](=O)[O-])CC3=CC[C@]12O,522 µM,> 434 µM,>3.3,>15,116 µM,> 1740 µM,–
